The results in this text go back to ChEMBL document CHEMBL1154320, “Cytotoxic neo-clerodane diterpenoid alkaloids from Scutellaria barbata” (J Nat Prod, 2009).

SMILES strings stand for the structures.

Type in all cases: functional, cell-based
The test system of one assay is KB. Description: Cytotoxicity against human KB cells after 72 hrs by methylene blue dye assay. In outline: (§1)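 Log-phase cells seeded at 5000 cells/mL/well in 24-well plates, exposed to a range of compound concentrations for 72 h. Growth read by methylene blue dye staining. IC50 (50% growth inhibition versus untreated control) read graphically; mean ± standard deviation of three independent replicates. IC50 above 10 µM taken as non-cytotoxic. Etoposide and cisplatin served as positive controls.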

A short description of assay [1]: Cytotoxicity against human HONE1 cells after 72 hrs by methylene blue dye assay. Conditions: HONE1, 72 h. A digest of the protocol: as §1
Another assay concerns HT-29. Description: Cytotoxicity against human HT-29 cells after 72 hrs by methylene blue dye assay. To be noted: HT-29, 72 h. In outline:
as §1

In general, IC50 refers to the midpoint of a concentration-inhibition curve. A high value points to weaker potency in that assay. For `CC1=CCC[C@H]2[C@@]1(C)[C@@H](O)[C@H](OC(=O)c1cccnc1)[C@](C)(O)[C@]2(C)/C=C/C1=CC(=O)OC1` [SCUTEHENANINE A], the IC50 was 4.5 µM in the assay with KB, 3.1 µM in assay [1] and 5.8 µM with HT-29.
The corresponding values for `CC1=CCC[C@H]2[C@@]1(C)[C@@H](OC(=O)c1cccnc1)[C@H](OC(=O)c1ccccc1)[C@](C)(O)[C@]2(C)[C@H]1CC2=C(O1)C(=O)OC2` [SCUTEHENANINE D] are 2.8 µM, 4.1 µM and 6.4 µM.
The corresponding values for `CC1=CCC[C@H]2[C@@]1(C)[C@@H](OC(=O)C(=O)C(C)C)[C@H](OC(=O)c1cccnc1)[C@](C)(O)[C@]2(C)/C=C/C1=CC(=O)OC1` are 4.2 µM, 4 µM and 5.5 µM.
The corresponding values for `CC1=CCC[C@H]2[C@@]1(C)[C@@H](OC(=O)c1ccccc1)[C@H](O)[C@]1(C)O[C@@]3(COC(=O)C3)C[C@H](OC(=O)c3cccnc3)[C@]21C` [SCUTEHENANINE B] are 4.7 µM, 3.5 µM and 5 µM.
In the case of `COc1cc([C@@H]2c3cc4c(cc3[C@@H](O[C@@H]3O[C@@H]5CO[C@@H](C)O[C@H]5[C@H](O)[C@H]3O)[C@H]3COC(=O)[C@H]23)OCO4)cc(OC)c1O` [ETOPOSIDE], the half-maximal inhibitory concentration (IC50) in the assay with KB worked out at 1.3 µM; in assay [1] it was 1.2 µM; with HT-29 it was 2.3 µM.
The corresponding values for `CC(=O)O[C@H]1[C@H](OC(=O)c2cccnc2)[C@](C)(O)[C@](C)(/C=C/C2=CC(=O)OC2)[C@H]2CCC=C(C)[C@]12C` [6-O-ACETYLSCUTEHENANINE A] are 3.2 µM, 3.7 µM and 5.2 µM.
The corresponding values for `C=C1CCC[C@H]2[C@@]1(C)[C@@H](OC(=O)c1ccccc1)[C@H](O)[C@]1(C)O[C@@]3(COC(=O)C3)C[C@H](OC(=O)c3cccnc3)[C@]21C` [SCUTEHENANINE C] are 2.9 µM, 3.4 µM and 5.3 µM.
